For data set [1], the system named is Rattus norvegicus. Put plainly: Antiinflammatory activity against albino rats assessed as inhibition of carrageenan-induced paw edema at 15 mg/kg, po measured after 4 hrs relative to control. The format is functional. The procedure, abridged: (§1)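 Carrageenan rat paw edema (Winter method) in male and female adult albino rats (100-140 g). […] Swelling inhibition expressed as % of control at 2-4 h after carrageenan injection.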
A general note: The carrageenan paw model is a standard test of acute inflammation.

In data set [2] the test system is Rattus norvegicus. Kind of data set: Antiinflammatory activity against albino rats assessed as inhibition of carrageenan-induced paw edema at 15 mg/kg, po measured after 2 hrs relative to control. The format is functional. The procedure, abridged:
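Winter carrageenan rat paw oedema model in adult albino rats of both sexes (100-140 g). Compounds given orally before carrageenan injection into the paw. Oedema inhibition % versus untreated control read at 2-4 h post-carrageenan. Significance versus control was tested at P < 0.05, 0.01 and 0.001. Animal work approved by the Umm Al-Qura University pharmacy ethics committee.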

Data set [3] relates to Rattus norvegicus. Put plainly: Antiinflammatory activity against albino rats assessed as inhibition of carrageenan-induced paw edema at 25 mg/kg, po measured after 2 hrs relative to control. Format: functional. An outline of the steps:
as §1

In data set [4] the test system is Rattus norvegicus. Kind of data set: Antiinflammatory activity against albino rats assessed as inhibition of carrageenan-induced paw edema at 25 mg/kg, po measured after 4 hrs relative to control. Format: functional. An outline of the steps: as §1
In data set [5] the test system is MCF7. Kind of data set: Cell cycle arrest in human MCF7 cells assessed as G2/M phase accumulation at 10 uM incubated for 24 hrs by propidium iodide based flow cytometry (reference value: 17.2 to 26.8 %). The format is functional. On the technique in general: Flow cytometry measures light scatter and fluorescence of single cells or particles in a stream.
The subject of data set [6] is MCF7. Kind of data set: Antiproliferative activity against human MCF7 cells assessed as cell viability at 5 uM incubated for 48 hrs by MTT assay (reference value: 100 %). The format is functional. The settings on record: MCF7, 48 h, read-out: Activity. The procedure, abridged: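 Preliminary single-dose screen by MTT assay. MCF-7 cells grown in DMEM/10% FBS were exposed to 5 μM compound for 48 h, and growth% was determined. Values are mean ± S.D., n = 6.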
On the technique in general: Formazan colour is commonly taken as a measure of viable cells.

For data set [7], the system named is MCF7. Kind of data set: Cell cycle arrest in human MCF7 cells assessed as subG1 accumulation at 5 uM incubated for 24 hrs by propidium iodide based flow cytometry (reference value: 0.6 to 3 %). The format is functional.
The subject of data set [8] is MCF7. Kind of data set: Induction of apoptosis in human MCF7 cells assessed as necrotic cells at 5 uM incubated for 24 hrs by annexin V FITC and propidium iodide staining based flow cytometry (reference value: 4.1 to […]). Format: functional.
Data set [9] relates to MCF7. Put plainly: Induction of apoptosis in human MCF7 cells assessed as early apoptotic cells at 5 uM incubated for 24 hrs by annexin V FITC and propidium iodide staining based flow cytometry (reference value: 0 to 9 %). The format is functional.
Data set [10] deals with MCF7. Put plainly: Induction of apoptosis in human MCF7 cells assessed as late apoptotic cells at 5 uM incubated for 24 hrs by annexin V FITC and propidium iodide staining based flow cytometry (reference value: 0 to 2.5 %). Format: functional.
Data set [11] can be described thus: Selectivity index, ratio of IC50 for cytotoxicity against human MRC5 cells to IC50 for antiproliferative activity against human HT-29 cells. The conditions noted are these: MRC5 cells versus HT-29 cells.
Data set [12] has as its system MCF7. Kind of data set: Cell cycle arrest in human MCF7 cells assessed as G1 accumulation at 10 uM incubated for 24 hrs by propidium iodide based flow cytometry (reference value: 49.6 to 55.1 %). Format: functional.
Data set [13] has as its system MCF7. Put plainly: Cell cycle arrest in human MCF7 cells assessed as G1 accumulation at 5 uM incubated for 24 hrs by propidium iodide based flow cytometry (reference value: 49.6 to 55.1 %). The format is functional.
The test system of data set [14] is MCF7. Kind of data set: Induction of apoptosis in human MCF7 cells assessed as viable cells at 1 uM incubated for 24 hrs by annexin V FITC and propidium iodide staining based flow cytometry (reference value: 76 to 95.9 %). Format: functional. The conditions noted are these: MCF7, 24 h, read-out: Activity.
Data set [15] deals with MCF7. Kind of data set: Induction of apoptosis in human MCF7 cells assessed as late apoptotic cells at 1 uM incubated for 24 hrs by annexin V FITC and propidium iodide staining based flow cytometry (reference value: 0 to 2.5 %). The format is functional.
In another data set the test system is A2780. Kind of data set: Antiproliferative activity against human A2780 cells assessed as reduction in cell growth incubated for 72 hrs by MTT assay. The format is functional, cell-based. The conditions noted are these: A2780, 72 h. An outline of the steps: (§2)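 MTT assay on MCF-7, A2780, HT29 and normal MRC5 fibroblast lines (ATCC) grown in DMEM with 10% FBS. Cells exposed to compounds for 72 h, then reduced MTT read at 570 nm.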

The test system of data set [16] is MCF7. Put plainly: Cell cycle arrest in human MCF7 cells assessed as S phase accumulation at 10 uM incubated for 24 hrs by propidium iodide based flow cytometry (reference value: 17.3 to 28.5 %). Format: functional.
In data set [17] the test system is MCF7. Kind of data set: Induction of apoptosis in human MCF7 cells assessed as viable cells at 10 uM incubated for 24 hrs by annexin V FITC and propidium iodide staining based flow cytometry (reference value: 76 to 95.9 %). The settings on record: MCF7, 24 h, read-out: Activity. Format: functional.
For data set [18], the system named is MCF7. Kind of data set: Antiproliferative activity against human MCF7 cells assessed as reduction in cell growth incubated for 72 hrs by MTT assay. The conditions noted are these: MCF7, 72 h. The format is functional, cell-based. The procedure, abridged:
as §2

For data set [19], the system named is MCF7. Kind of data set: Induction of apoptosis in human MCF7 cells assessed as late apoptotic cells at 10 uM incubated for 24 hrs by annexin V FITC and propidium iodide staining based flow cytometry (reference value: 0 to 2.5 %). Format: functional.
Data set [20] deals with MCF7. Put plainly: Cell cycle arrest in human MCF7 cells assessed as G2/M phase accumulation at 5 uM incubated for 24 hrs by propidium iodide based flow cytometry (reference value: 17.2 to 26.8 %). The format is functional.
Data set [21] concerns Rattus norvegicus. Kind of data set: Antiinflammatory activity against albino rats assessed as inhibition of carrageenan-induced paw edema at 0.5 mmol, po measured after 4 hrs relative to control. The format is functional. An outline of the steps: as §1
Data set [22] has as its system MCF7. Kind of data set: Cell cycle arrest in human MCF7 cells assessed as G1 accumulation at 1 uM incubated for 24 hrs by propidium iodide based flow cytometry (reference value: 49.6 to 55.1 %). Format: functional.
The subject of data set [23] is MCF7. Put plainly: Induction of apoptosis in human MCF7 cells assessed as early apoptotic cells at 10 uM incubated for 24 hrs by annexin V FITC and propidium iodide staining based flow cytometry (reference value: 0 to 9 %). Format: functional.
The target in data set [24] is Prostaglandin G/H synthase 1 (Homo sapiens, UniProt P23219). Kind of data set: Inhibition of human COX1 using arachidonic acid as substrate incubated for 2 mins by ELISA method.
Sequence of Prostaglandin G/H synthase 1 (P23219 whole entry): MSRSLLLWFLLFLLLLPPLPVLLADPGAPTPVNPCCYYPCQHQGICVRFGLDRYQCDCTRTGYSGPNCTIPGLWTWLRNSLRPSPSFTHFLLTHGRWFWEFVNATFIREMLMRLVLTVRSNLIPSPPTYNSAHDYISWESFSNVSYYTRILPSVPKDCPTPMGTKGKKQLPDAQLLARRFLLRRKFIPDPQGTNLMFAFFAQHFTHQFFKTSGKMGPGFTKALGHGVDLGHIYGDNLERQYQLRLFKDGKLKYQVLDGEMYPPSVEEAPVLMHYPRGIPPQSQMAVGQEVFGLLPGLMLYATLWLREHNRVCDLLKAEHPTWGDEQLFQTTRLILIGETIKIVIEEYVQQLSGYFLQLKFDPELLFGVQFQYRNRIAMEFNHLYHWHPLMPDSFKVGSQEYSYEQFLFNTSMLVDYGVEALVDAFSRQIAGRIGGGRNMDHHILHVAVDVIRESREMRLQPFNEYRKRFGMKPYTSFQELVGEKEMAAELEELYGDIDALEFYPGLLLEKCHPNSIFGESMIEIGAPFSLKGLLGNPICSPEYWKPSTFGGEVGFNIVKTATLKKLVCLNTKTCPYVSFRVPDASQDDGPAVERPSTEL
For data set [25], the system named is MCF7. Kind of data set: Cell cycle arrest in human MCF7 cells assessed as S phase accumulation at 1 uM incubated for 24 hrs by propidium iodide based flow cytometry (reference value: 17.3 to 28.5 %). The format is functional.
The test system of another data set is MRC5. Kind of data set: Cytotoxicity against human MRC5 cells assessed as reduction in cell growth incubated for 72 hrs by MTT assay. The format is cell-based. The conditions noted are these: MRC5, 72 h. An outline of the steps:
as §2

Data set [26] is described as follows: Selectivity index, ratio of IC50 for cytotoxicity against human MRC5 cells to IC50 for antiproliferative activity against human MCF7 cells. The settings on record: MRC5 cells versus MCF7 cells.
Data set [27] relates to MCF7. Put plainly: Induction of apoptosis in human MCF7 cells assessed as early apoptotic cells at 1 uM incubated for 24 hrs by annexin V FITC and propidium iodide staining based flow cytometry (reference value: 0 to 9 %). The format is functional.
The subject of data set [28] is MCF7. Put plainly: Cell cycle arrest in human MCF7 cells assessed as S phase accumulation at 5 uM incubated for 24 hrs by propidium iodide based flow cytometry (reference value: 17.3 to 28.5 %). The format is functional.
Data set [29] in a line: Selectivity index, ratio of IC50 for cytotoxicity against human MRC5 cells to IC50 for antiproliferative activity against human A2780 cells. The conditions noted are these: MRC5 cells versus A2780 cells.
The test system of a further data set is HT-29. Put plainly: Antiproliferative activity against human HT-29 cells assessed as reduction in cell growth incubated for 72 hrs by MTT assay. The format is functional, cell-based. The settings on record: HT-29, 72 h. An outline of the steps:
as §2

Data set [30] relates to MCF7. Kind of data set: Induction of apoptosis in human MCF7 cells assessed as necrotic cells at 1 uM incubated for 24 hrs by annexin V FITC and propidium iodide staining based flow cytometry (reference value: 4.1 to […]). The format is functional.
In data set [31] the test system is MCF7. Put plainly: Cell cycle arrest in human MCF7 cells assessed as G2/M phase accumulation at 1 uM incubated for 24 hrs by propidium iodide based flow cytometry (reference value: 17.2 to 26.8 %). Format: functional.
Data set [32] relates to Rattus norvegicus. Kind of data set: Antiinflammatory activity against albino rats assessed as inhibition of carrageenan-induced paw edema at 0.5 mmol, po measured after 2 hrs relative to control. Format: functional. An outline of the steps:
as §1

For data set [33], the system named is MCF7. Put plainly: Induction of apoptosis in human MCF7 cells assessed as necrotic cells at 10 uM incubated for 24 hrs by annexin V FITC and propidium iodide staining based flow cytometry (reference value: 4.1 to […]). The format is functional.
The subject of data set [34] is MCF7. Put plainly: Cell cycle arrest in human MCF7 cells assessed as subG1 accumulation at 10 uM incubated for 24 hrs by propidium iodide based flow cytometry (reference value: 0.6 to 3 %). Format: functional.
For data set [35], the system named is MCF7. Kind of data set: Induction of apoptosis in human MCF7 cells assessed as viable cells at 5 uM incubated for 24 hrs by annexin V FITC and propidium iodide staining based flow cytometry (reference value: 76 to 95.9 %). The format is functional. The settings on record: MCF7, 24 h, read-out: Activity.
Data set [36] has as its system MCF7. Kind of data set: Cell cycle arrest in human MCF7 cells assessed as subG1 accumulation at 1 uM incubated for 24 hrs by propidium iodide based flow cytometry (reference value: 0.6 to 3 %). Format: functional.

The source of these data is ChEMBL document CHEMBL4312005, “Optimization of pyrrolizine-based Schiff bases with 4-thiazolidinone motif: Design, synthesis and investigation of cytotoxicity and anti-inflammatory potency” (Eur J Med Chem, 2020).

As for `COc1ccc2c(c1)c(CC(=O)O)c(C)n2C(=O)c1ccc(Cl)cc1` [INDOMETHACIN], the inhibition in vivo at 15 mg/kg turned out to be 56.4% with Rattus norvegicus [1] and 32.3% with Rattus norvegicus [2].

Consider `Cc1ccc(-c2cc(C(F)(F)F)nn2-c2ccc(S(N)(=O)=O)cc2)cc1` [CELECOXIB], for which the inhibition in vivo at 25 mg/kg in the data set with Rattus norvegicus [3] is 37%; with Rattus norvegicus [4], 67.4%.

In the case of `N#Cc1c(/N=C/c2ccc(O)cc2)c(C(=O)Nc2ccc(Br)cc2)n2c1CCC2`, the Activity is reported as 19.8% in the data set on MCF7 [5]; 0.4% in the data set with MCF7 [7]; 17.8% in the data set with MCF7 [8]; 8.6% in the data set with MCF7 [9]; 7.4% in the data set on MCF7 [10]; 27.9% in the data set on MCF7 [12]. Also, the Activity in the data set on MCF7 [13] was 28.9%; in the data set with MCF7 [15], 9.8%; in the data set with MCF7 [16], 51.9%; with MCF7 [19] it was 5.2%; with MCF7 [20], 22%; with MCF7 [22], 31.7%. For the same compound, the Activity in the data set on MCF7 [23] is 5%; in the data set with MCF7 [25], 54.1%; with MCF7 [27], 10.2%; in the data set with MCF7 [28], 49.7%; in the data set with MCF7 [30], 14.3%; with MCF7 [31], 14.2%. In addition, the Activity in the data set on MCF7 [33] worked out at 20.6%; with MCF7 [34], 0.8%; in the data set with MCF7 [36], 0.4%. For the same compound, the viability at 5 µM worked out at 69% with MCF7 [6] and 66.3% in the data set on MCF7 [35]. Also, the selectivity ratio in data set [11], in data set [26] and in [29] was 2 to 52 in each case. Besides, the viability at 1 µM with MCF7 [14] amounted to 65.7%. For the same compound, the IC50 amounted to 0.47 µM in the data set on A2780; 0.49 µM in the data set with MCF7 [18]; 72 µM in data set [24]; 25 µM in the data set on MRC5; 14.5 µM in the data set on HT-29. For the same compound, the viability at 10 µM in the data set on MCF7 [17] was found to be 69.2%. For the same compound, the “inhibition (INH)” value in the data set on Rattus norvegicus [21] turned out to be 44.51%; in the data set on Rattus norvegicus [32], 28.15%.

For orientation: inhibition in vivo means the change of the read-out against control, counted positive when it falls. Broadly, the IC50 is the concentration that inhibits the measured activity by half.
